In the array DNA melting data of Ke et al. (doi:10.1101/2024.01.08.574731):

Assays:
[1] = melting temperature; fluorescence melt of hairpins on a sequencing array, two-state fit, raised by 9.35 °C to match UV melts; conditions: sodium 0.088 M
Method in brief: (§1)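 With Cy3 and quencher oligos annealed, library hairpins on a sequenced MiSeq flow cell were imaged for Cy3 fluorescence in 50 mM Na-HEPES pH 8.0, 25 mM NaCl, in 2.5 °C steps up to 60 °C. Melting temperature and folding enthalpy were derived from bootstrapped two-state fits of signals normalised to pre-quench Cy3 and to control constructs. Four replicates were combined by inverse variance, with fitted temperatures raised by 9.35 °C to match UV melts.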

[2] = folding enthalpy; higher = less favourable; fluorescence melt of hairpins on a sequencing array, two-state fit; conditions: sodium 0.088 M
Method in brief: as §1

Sequence | Tm [1] | folding enthalpy [2]
GTCTCCGAAAGGAAAGAC ((((((....)))..))) | 42.4 °C | -23.1 kcal/mol
GTCTCCGAAAGGAAGGAC ((((((....)))..))) | 36.2 °C | -16.5 kcal/mol
GTCTCCGAAAGGACGAC ((((((....))).))) | 46.7 °C | -27.5 kcal/mol
GTCTCCGCGAAAGCGGAC (((..(((....)))))) | 34.2 °C | -6.7 kcal/mol
GTCTCGAAAGAGAC (((((....))))) | 60.5 °C | -24.8 kcal/mol
GTCTCGGGAAACCGGGAC (((.(((....))).))) | 55.3 °C | -38.4 kcal/mol
GTCTCGGGAAACTGGGAC (((.(.(....).).))) | 37.2 °C | -29.3 kcal/mol
GTCTCTCGAAAGAGCGAC (((.(((....))).))) | 46.3 °C | -25.6 kcal/mol
GTCTGAGGAAACTCGGAC (((.(((....))).))) | 49.4 °C | -36.2 kcal/mol
GTCTGATCGAAAGATGAC (((..(((....)))))) | 30.1 °C | -19.8 kcal/mol
GTCTGCCGAAAGGCCGAC (((.(((....))).))) | 54.1 °C | -25.6 kcal/mol
GTCTGCGAAAGCAGGAC ((((((....))).))) | 57.8 °C | -11.4 kcal/mol
GTCTGCGGAAACGCAGGC (.(((((....))))).) | 63.9 °C | -19.6 kcal/mol
GTCTGCGGAAACGCGGAC (((.(((....))).))) | 63.7 °C | -39.2 kcal/mol
GTCTGCGGAAACGTAGAC ((((.((....)).)))) | 53.2 °C | -37.8 kcal/mol
GTCTGGGAAACCAGAC ((((((....)))))) | 58.3 °C | -38.3 kcal/mol
GTCTGGGCGAAAGCCGAC (((..(((....)))))) | 44.4 °C | -14.6 kcal/mol
GTCTGGGGAAACCCAGGC (.(((((....))))).) | 55.5 °C | -28.1 kcal/mol
GTCTGGGGAAACTCAGAC (((((.(....).))))) | 49.1 °C | -43.7 kcal/mol
GTCTGTCGAAAGACCGAC (((.(((....))).))) | 47.7 °C | -27.8 kcal/mol
GTCTGTCGAAAGACGAC (((.(((....)))))) | 51.5 °C | -28.6 kcal/mol
GTCTGTGGAAACACAAAC ((.((((....)))).)) | 28.1 °C | -12.3 kcal/mol
GTCTGTGGAAACACAGGC (.(((((....))))).) | 53.7 °C | -32.4 kcal/mol

Sequence | Tm [1] | folding enthalpy [2]
GTCTGTGGAAACACGGAC (((.(((....))).))) | 53 °C | -34.9 kcal/mol
GTCTGTGGAAACATAGGC (.((.((....)).)).) | 31.3 °C | -16.4 kcal/mol
GTCTTAGAAATAAGAC ((((((....)))))) | 43.4 °C | -26.5 kcal/mol
GTCTTAGGAAACCAAGAC (((((.(....).))))) | 34.4 °C | -30.9 kcal/mol
GTCTTCACGAAAGTGGAC (((..(((....)))))) | 31.9 °C | -14.2 kcal/mol
GTCTTCGAAAGAACGAC ((((((....))).))) | 37.6 °C | -21.2 kcal/mol
GTCTTCGAAAGAATGGAC ((((((....)))..))) | 27.2 °C | -14.9 kcal/mol
GTCTTGGGAAACCAAGAC (((((((....))))))) | 62.1 °C | -46.4 kcal/mol
GTCTTGGGAAACTAAGAC (((((.(....).))))) | 42.8 °C | -34.9 kcal/mol
GTGAAACGAAAGTTCAC (((.(((....)))))) | 47.6 °C | -18.3 kcal/mol
GTGAAACGAAAGTTCCAC (((.(((....))).))) | 43.9 °C | -22.8 kcal/mol
GTGAAAGGAAACCTTCAC (((((.(....).))))) | 36.5 °C | -27 kcal/mol
GTGAAAGGAAACTCTCAC ((((.((....)).)))) | 26.5 °C | -12.6 kcal/mol
GTGAACCCGAAAGGGCAC (((..(((....)))))) | 38.9 °C | -15.8 kcal/mol
GTGAACCGAAAGGTACAC (((.(((....))).))) | 54.3 °C | -35.7 kcal/mol
GTGAACGAAAGTTCACAC ((((((....)))..))) | 66.6 °C | -10.8 kcal/mol
GTGAACGAAAGTTCCCAC ((((((....)))..))) | 29.7 °C | -10.9 kcal/mol
GTGAACGAAAGTTTTCAC ((((((....)))..))) | 31.1 °C | -15.6 kcal/mol
GTGAACGGAAACATTCAC (((((.(....).))))) | 35.4 °C | -31.7 kcal/mol
GTGAACGGAAACGCTCAC ((((.((....)).)))) | 47.6 °C | -31.5 kcal/mol
GTGAAGCGAAAGCTCCAC (((.(((....))).))) | 50 °C | -24 kcal/mol
GTGAAGGGAAACCTCCAC (((.(((....))).))) | 38.5 °C | -19.9 kcal/mol
GTGAAGTCGAAAGACCAC (((..(((....)))))) | 38.3 °C | -23.9 kcal/mol
